From ChEMBL document CHEMBL4613291, “Structural Elucidation and Antimicrobial Characterization of Novel Diterpenoids from Fabiana densa var. ramulosa” (ACS Med Chem Lett, 2020) come the findings set out here.

Active and inactive are the calls of the source. The calls are words filed in the database; no cut-off is given here.

For data set [1], the system named is Priestia megaterium. Description: Antimicrobial activity against Bacillus megaterium Bm11 assessed as reduction in bacterial growth at 16 to 64 uM incubated for 16 hrs by broth dilution method. The class given is functional, organism-based. The gist of the method:
(§1)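 Bacterial growth was measured with the strain panel split into Gram-negative and Gram-positive groups. Growth is expressed as percentage of vehicle-treated control bacteria. Values are the mean of three independent experiments ± SEM. Each treated group was compared with control for significance (p < 0.05, 0.01, 0.0001). The highest concentration tested was 64 μM.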

The subject of another data set is Escherichia coli. Description: Antimicrobial activity against Escherichia coli ATCC 25922 assessed as reduction in bacterial growth at 16 to 64 uM incubated for 16 hrs by broth dilution method. The format is functional, organism-based. The method in brief: as §1
Background: Broth dilution looks for growth in wells or tubes with falling amounts of substance.

Data set [2] relates to Staphylococcus aureus. Description: Antimicrobial activity against Staphylococcus aureus ATCC 25923 assessed as reduction in bacterial growth at 16 to 64 uM incubated for 16 hrs by broth dilution method. The class given is functional, organism-based. The method in brief:
as §1

Data set [3] concerns Bacillus thuringiensis. Description: Antimicrobial activity against Bacillus thuringiensis B15 assessed as reduction in bacterial growth at 16 to 64 uM incubated for 16 hrs by broth dilution method. The class given is functional, organism-based. The method in brief:
as §1

In another data set the test system is Pseudomonas aeruginosa. Description: Antimicrobial activity against Pseudomonas aeruginosa ATCC 27853 assessed as reduction in bacterial growth at 16 to 64 uM incubated for 16 hrs by broth dilution method. The format is functional, organism-based. The method in brief: as §1
In data set [4] the test system is Staphylococcus epidermidis. Description: Antimicrobial activity against Staphylococcus epidermidis ATCC 12228 assessed as reduction in bacterial growth at 16 to 64 uM incubated for 16 hrs by broth dilution method. The format is functional, organism-based. The method in brief:
as §1

The test system of data set [5] is Bacillus thuringiensis. Description: Antimicrobial activity against Bacillus thuringiensis B15 assessed as reduction in bacterial growth at 64 uM incubated for 16 hrs by broth dilution method relative to control. The class given is functional. To be noted: B15, 16 h. The method in brief:
as §1

Data set [6] in a line: Cytotoxicity against human HaCaT cells assessed as reduction in cell viability at 64 uM incubated for 24 hrs by MTT assay relative to control. The settings on record: read-out: INH. The format is cell-based. The gist of the method:
(§2)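 Human immortalized keratinocytes (HaCaT) were exposed for 24 h across 16–64 μM. Metabolically active cells were read by MTT and calculated as a percentage of vehicle-treated cells. Values are the mean of three independent experiments ± SEM.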

The test system of data set [7] is Priestia megaterium. Description: Antimicrobial activity against Bacillus megaterium Bm11 assessed as reduction in bacterial growth at 16 to 64 uM incubated for 16 hrs by broth dilution method relative to control. The format is functional. The method in brief: as §1
The test system of the next data set is HaCaT. Description: Cytotoxicity against human HaCaT cells assessed as reduction in cell viability at 16 to 64 uM incubated for 24 hrs by MTT assay. The class given is cell-based. The method in brief:
as §2
(Tetrazolium assays rely on reduction of a dye to a coloured formazan, in cell work by metabolically active cells.)

Data set [8] has as its system Staphylococcus aureus. Description: Antimicrobial activity against Staphylococcus aureus ATCC 25923 assessed as reduction in bacterial growth at 64 uM incubated for 16 hrs by broth dilution method relative to control. The format is functional. To be noted: ATCC 25923, 16 h. The method in brief: as §1
In data set [9] the test system is Staphylococcus epidermidis. Description: Antimicrobial activity against Staphylococcus epidermidis ATCC 12228 assessed as reduction in bacterial growth at 64 uM incubated for 16 hrs by broth dilution method relative to control. The class given is functional. To be noted: ATCC 12228, 16 h. The method in brief: as §1

The term inhibition denotes how much of the control response was suppressed. For the molecule `C[C@]12C=C[C@@]3(CC[C@@H]4[C@@](C)(COC(=O)CCC(=O)OC[C@@]5(C)CCC[C@]6(C)[C@@H]5CC[C@@]57C=C[C@@](C)(CC[C@H]56)C7)CCC[C@@]4(C)[C@@H]3CC1)C2`, the inhibition entry (in the data set on Priestia megaterium [1]; in the data set with Escherichia coli; in the data set on Staphylococcus aureus [2]; in the data set with Bacillus thuringiensis [3]; in the data set on Pseudomonas aeruginosa; in [4]) was “inactive” in each case.
As to `C[C@]12C=C[C@@]3(CC[C@@H]4[C@@](C)(COC(=O)CC(=O)O)CCC[C@@]4(C)[C@@H]3CC1)C2`, the inhibition at 64 µM with Bacillus thuringiensis [5] is greater than 70%. Also, the cytotoxicity at 24 h, 64 µM in data set [6] is 14%. Moreover, the inhibition entry (in the data set with Priestia megaterium [1]; in the data set on Staphylococcus aureus [2]; in the data set on Bacillus thuringiensis [3]; in data set [4]) was “Active” in each case. Also, the “inhibition (INH)” value in the data set on Priestia megaterium [7] is reported as greater than 70%.
In the case of `C[C@]12C=C[C@@]3(CC[C@@H]4[C@@](C)(CO)CCC[C@@]4(C)[C@@H]3CC1)C2`, the inhibition result (with Priestia megaterium [1]; in the data set with Escherichia coli; in the data set with Staphylococcus aureus [2]; with Bacillus thuringiensis [3]; in the data set on Pseudomonas aeruginosa; in data set [4]) was “inactive” in each case. Also, the Activity result with HaCaT is reported as “Non-Toxic”.
Take `C[C@]12C=C[C@@]3(CC[C@@H]4[C@@](C)(COC(=O)C(=O)O)CCC[C@@]4(C)[C@@H]3CC1)C2`: the inhibition at 64 µM in the data set on Bacillus thuringiensis [5] was 50%; with Staphylococcus aureus [8], 40%; in data set [9], 50%. Also, the cytotoxicity at 24 h, 64 µM in data set [6] was 36%.
Consider `C[C@]12C=C[C@@]3(CC[C@@H]4[C@@](C)(COC(=O)CC(=O)OC[C@@]5(C)CCC[C@]6(C)[C@@H]5CC[C@@]57C=C[C@@](C)(CC[C@H]56)C7)CCC[C@@]4(C)[C@@H]3CC1)C2`, for which the inhibition result (in the data set with Priestia megaterium [1]; in the data set on Escherichia coli; with Staphylococcus aureus [2]; with Bacillus thuringiensis [3]; in the data set on Pseudomonas aeruginosa; in data set [4]) was “inactive” throughout.
On to `C[C@]12C=C[C@@]3(CC[C@@H]4[C@@](C)(COC(=O)CCC(=O)O)CCC[C@@]4(C)[C@@H]3CC1)C2`, for which the results for the inhibition at 64 µM (with Bacillus thuringiensis [5]; with Staphylococcus aureus [8]; in data set [9]) were 100%, 40% and 80%, respectively. The cytotoxicity at 24 h, 64 µM in data set [6] was determined as 20%. Moreover, the “inhibition (INH)” value in the data set with Priestia megaterium [7] turned out to be 80%.
Turning to `C[C@]12C=C[C@@]3(CC[C@@H]4[C@@](C)(COC(=O)C(=O)OC[C@@]5(C)CCC[C@]6(C)[C@@H]5CC[C@@]57C=C[C@@](C)(CC[C@H]56)C7)CCC[C@@]4(C)[C@@H]3CC1)C2`, the inhibition entry (with Priestia megaterium [1]; in the data set with Escherichia coli; in the data set on Staphylococcus aureus [2]; with Bacillus thuringiensis [3]; in the data set with Pseudomonas aeruginosa; in data set [4]) was “inactive” each time.
